# Screens as filed in PubChem.
# CASP6 VEID inh – inhibitors of human caspase-6 | purified caspase-6, Z-VEID-R110 cleavage fluorescence | inhibition, % at 12.5 µM | 350,000 compounds, 0.53% hits;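 active means mean inhibition across replicates at least about 35%, with every replicate also reaching that limit, limit read from the data; inconclusive means only one of the two criteria met; inactive means neither criterion met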;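 further: 0% = median of neutral control wells and 100% = no fluorescence left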
# Target sequence (P55212 24-179 limits assumed): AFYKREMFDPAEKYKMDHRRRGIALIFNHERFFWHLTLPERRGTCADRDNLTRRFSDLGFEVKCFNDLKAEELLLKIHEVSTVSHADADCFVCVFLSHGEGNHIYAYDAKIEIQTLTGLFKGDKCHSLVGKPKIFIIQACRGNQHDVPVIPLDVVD
# Target sequence (P55212 194-293 limits assumed): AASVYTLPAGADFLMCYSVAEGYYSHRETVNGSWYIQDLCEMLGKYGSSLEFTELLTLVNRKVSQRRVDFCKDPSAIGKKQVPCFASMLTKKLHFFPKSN
# Xi reactivation – X-chromosome reactivation activator; activation, % at 7.58 µM; XiGFP mouse fibroblasts, % GFP-positive cells imaging, 3 d; cells co-treated with 5-aza-dC sensitizer; scaled so ellipticine positive control = 100%; 360,000 compounds, 0.055% hits;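 active means mean normalized replicate activation at least 10% and every replicate at or above 10%; inconclusive means only one of the two criteria met; inactive means mean below 10% and not all replicates reach 10%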;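 further: 0% = median of on-plate neutral control wells and 100% = ellipticine 6 µM median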
#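 System: XiGFP fibroblasts, SV40-immortalized. Medium: DMEM plus 5-aza-dC sensitizer. Doses: single point. Timing: 3 d treatment, 15 min room-temperature fixation. Control set: ellipticine 6 µM.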
# CaV13 ICDI inh – Disruptors of the CACNA1D IQ motif to Ca2+-dependent inactivation inhibitor domain association, primary screening, Förster resonance energy transfer in intact living … | HEK cells, CFP/YFP FRET ICDI-IQ, plate reader, 10 min; percent FRET-ratio fall versus neutral wells | inhibition, % at 12.3 µM | 340,000 compounds, 0.098% hits;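 active means mean replicate inhibition of at least 30% and at least 1% of replicates passing that level; inconclusive means only one of the two criteria is met; inactive means neither criterion is met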;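 further: 0% = median of the neutral control wells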
# DENV2 CPE rescue – DENV2-induced cell death inhibition. CPE inhibition, % at 9.99 µM. 350,000 compounds, 1.7% hits. DENV2-infected cells, cytopathic effect rescue, plate reader; in the data active means CPE inhibition above about 20%, passing the limit was not always enough; inconclusive means no clear call, values can overlap the other calls; tested in BHK-21 cells;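 further: 0% = median of neutral control wells and 100% = median of positive control wells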
# FN deposit inh – fibronectin deposition inhibition; AH1F fibroblasts, Alexa488-fibronectin deposition fluorescence, overnight; inhibition, % at 12.6 µM; 350,000 compounds, 0.086% hits; AID 743247;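 active means mean inhibition across replicates of 30% or more, regardless of how many single replicates reach that level; inconclusive means mean under 30% yet at least half of replicates reach 30%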;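 further: positive control wells lacked labelled fibronectin entirely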
#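 Assay system: AH1F fibroblast monolayer, labelled fibronectin deposition. Amount: 10000 cells per well. Also added: labelled fibronectin 24 nM. Compound: single-point pinned compound. Incubation: cell attachment 1 h, compound and FN exposure overnight. Detection: fluorescence after three HBSS washes, excitation 485 nm, emission 525 nm. Read-out: inhibition of fibronectin deposition signal.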
# * marks the source's active call; other numbers are inactive results; ? = inconclusive; · = not tested or not shown. Sampled rows, rich in hits. Any-hit rate of the full collection: about 2%.
SMILES,CASP6 VEID inh,Xi reactivation,CaV13 ICDI inh,DENV2 CPE rescue,FN deposit inh
O=C(Cc1ccccn1)N1CC2(C1)[C@H](c1ccccc1)[C@@H](CO)N2C(=O)c1ccncc1,-2,0,·,45*,-11
CC(=O)N1[C@H](CO)[C@H](c2ccc(C3=CCCCC3)cc2)[C@@H]1CNC(=O)CN(C)C,·,0,·,-10,3
CN(C)C(=O)[C@H]1[C@H](CO)[C@H]2Cn3c(ccc(-c4cccc(F)c4)c3=O)[C@@H]1N2CCc1ccccc1,-3,1,·,2,·
Cc1[nH]c2ccccc2c1CC(=O)Nc1ccc(N(C)c2cccnc2)c(-c2cccc(Cl)c2)c1,6,0,·,43*,-4
C[C@H]1CCCCO[C@H](CN(C)S(=O)(=O)c2ccc(Cl)cc2)[C@@H](C)CN([C@@H](C)CO)C(=O)c2cc(NC(=O)Cc3ccccc3)ccc2O1,3,-1,·,109*,·
O=C(Cn1c2[n+](c3ccccc31)CC(O)CS2)c1ccccc1 (stereo not drawn),-4,0,-4,58*,-11
O=C(N[C@H]1CC[C@H](CC(=O)N2CCCCC2)O[C@@H]1CO)c1ccccn1,·,0,·,28*,1
CC(C)(C)[S@@](=O)N1Cc2cc(C(=O)NC3CCCCC3)nc(-c3cccc(Br)c3)c2[C@H]1CCO,-6,0,·,-3,0
COc1ccc(C(=O)CCC(=O)NCc2cc(OC)cc(OC)c2)cc1,2,0,-3,35*,-1
Nc1ccc[n+](CC(=O)c2ccccc2)c1,12,0,-2,-1,11
COCC#Cc1ccc([C@H]2[C@@H](CO)N3C(=O)CN(C(=O)Nc4cc(F)ccc4F)C[C@H]23)cc1,·,0,·,·,·
CCCCOc1ccc(C(=O)NN2CCOCC2)cc1,4,0,-5,9,-15
CC(=O)N[C@H]1C=C[C@@H](CC(=O)NCc2ccc(Cl)cc2)O[C@@H]1CO,1,0,·,1,·
O=C(C[C@@H]1CC[C@@H]2[C@H](COC[C@H](O)CN2Cc2ccccc2F)O1)NCc1ccccc1F,0,0,·,14,2
CC1Cc2ccccc2N1S(=O)(=O)c1cnc(Cl)c(Br)c1 (stereo not drawn),-4,0,-5,65*,-7
O=C(c1ccc2c(c1)OCO2)N1CC(=O)N2[C@H](C1)[C@@H](c1ccc(C#CC3CCCC3)cc1)[C@@H]2CO,·,0,·,·,·
C[C@H](O)C#Cc1ccc([C@H]2[C@@H](CO)N3CCCCN(C(=O)c4ccncc4)C[C@@H]23)cc1,1,0,·,-9,·
C[C@@H]1CCCCO[C@@H](CN(C)CC2CC2)[C@@H](C)CN([C@H](C)CO)C(=O)c2cc(NS(=O)(=O)c3ccc(Cl)cc3)ccc2O1,-1,0,·,48*,·
COc1ccc(C#Cc2cnc3c(c2)C(=O)N([C@@H](C)CO)C[C@H](C)[C@H](CN(C)CC2CCCC2)O3)cc1,1,-1,·,37*,·
O=C(NNC(=O)c1ccccc1F)c1ccc(-c2ccccc2Cl)o1,-1,0,-9,21*,-7
COc1ccc(NC(=O)N2CCCCN3[C@H](CO)[C@@H](c4ccc(C5=CCCC5)cc4)[C@@H]3C2)cc1,-2,·,·,12,·
C[C@H]1CCCCO[C@@H](CN(C)Cc2ccncc2)[C@@H](C)CN([C@@H](C)CO)C(=O)c2cc(NC(=O)NC3CCCCC3)ccc2O1,0,0,·,?,8
COc1ccc(NC(=O)N(C)C[C@H]2OCCCC[C@H](C)Oc3ccc(NC(=O)Cc4ccccc4)cc3C(=O)N([C@H](C)CO)C[C@H]2C)cc1,-1,0,·,1,·
COc1c2c(cc3oc(CO[C@@H]4O[C@H](CO)[C@@H](O)[C@H](O)[C@H]4O)cc(=O)c13)O[C@H](C(C)(C)O)C2,2,0,-6,24*,-1
COc1cc(/C=N/NC(=O)c2cc(-c3ccccc3Cl)nc3ccccc23)cc(OC)c1O,0,0,-5,7,4
SMILES,CASP6 VEID inh,Xi reactivation,CaV13 ICDI inh,DENV2 CPE rescue,FN deposit inh
COc1ccc(NC(=S)N2CCC(C(=O)c3ccc(F)cc3)CC2)cc1,1,0,-2,37*,-3
Cc1cc(C(=O)Nc2cccc3c2O[C@H](CN(C)Cc2ccc(Oc4ccccc4)cc2)[C@@H](C)CN([C@@H](C)CO)C3=O)n(C)n1,·,0,·,·,·
COc1ccc2nc3n(c(=O)c2c1)-c1ccccc1C(=O)NC3Cc1ccccc1 (stereo not drawn),5,0,-9,89*,7
O=C(c1ccc[nH]1)N1O[C@@H]2C=C[C@H]1C2,2,0,-10,62*,4
CC1C(=O)N(Cc2cn(CCC3OCCO3)nn2)CCS(=O)(=O)N1Cc1ccc(-c2cccc(N(C)C)c2)cc1 (stereo not drawn),13,0,-11,21*,-8
Cn1c(=N)n(CC(=O)c2ccc(Br)cc2)c2ccccc21,-1,0,-5,66*,4
CC(C)C(=O)Nc1ccc2c(c1)C(=O)N(C)[C@H]1CC[C@@H](CC(=O)NCCc3ccccc3)O[C@H]1CO2,·,0,·,·,0
CS(=O)(=O)N1CC2(C1)[C@@H](c1ccccc1)[C@@H](CO)N2CCC(F)(F)F,0,0,·,20*,·
C[C@H](CO)N1C[C@H](C)[C@@H](CN(C)Cc2ccc(-c3ccccc3)cc2)Oc2c(NC(=O)CCC(F)(F)F)cccc2C1=O,·,0,·,·,-4
Cc1nc(/N=C\c2ccc(N(C)C)cc2)sc1C,-1,0,-12,33*,-3
CCCCCN(C(=O)CCC(=O)OC(C)C(=O)NC1CCCCC1)c1c(N)n(CCCC)c(=O)[nH]c1=O (stereo not drawn),43*,0,-6,-1,-8
CNC[C@@H]1Oc2ccc(NS(=O)(=O)c3ccc(Cl)cc3)cc2C(=O)N([C@@H](C)CO)C[C@H]1C,0,-1,·,-10,·
C[C@H](CO)N1C[C@H](C)[C@H](CN(C)C(=O)Nc2ccc3c(c2)OCO3)Oc2c(NS(=O)(=O)c3ccccc3)cccc2C1=O,-1,·,·,-5,·
COc1cc(/C=C2/C(C)=C(C#N)c3nc(N)c(C#N)c(C)c32)ccc1OCC(=O)O,·,0,-5,-3,-3
O=C(N[C@@H]1CC[C@@H](CC(=O)N2CCN(c3ccccc3)CC2)O[C@H]1CO)c1ccncc1,-1,0,·,31*,-12
